Test results published in ChEMBL document CHEMBL1156237, “Antiviral activity of benzimidazole derivatives. II. Antiviral activity of 2-phenylbenzimidazole derivatives” (Bioorg Med Chem, 2010).
The source made the active and inactive calls. How the calls were made is not given here.

Columns and labels:
[1] = Cytotoxicity against human MT4 cells after 96 hrs by MTT assay; type: cell-based; settings: MT4 cells
In short: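 Exponentially growing MT-4 cells at 1 × 10^5 cells/mL in RPMI-1640 with 10% FCS, exposed to serial compound dilutions at 37 °C, 5% CO2. Viability by MTT after 96 h; CC50 is the concentration reducing viability of mock-infected cells by 50%.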

[2] = Cytotoxicity against MDBK cells after 48 to 96 hrs by MTT assay; type: cell-based, Bos taurus; settings: cattle, MDBK cells
In short: (§1)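 Cell seeding: MDBK at 6 × 10^5 cells/mL in MEM-E with 10% horse serum and 1 mM Na pyruvate; BHK at 1 × 10^6 cells/mL in MEM-E with 10% FBS. Serial compound dilutions, 37 °C, 5% CO2. Viability of mock-infected cells by MTT after 48–96 h; CC50 is the concentration reducing viability by 50%.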

[3] = Cytotoxicity against BHK cells after 48 to 96 hrs by MTT assay; type: cell-based, Mesocricetus auratus; settings: hamster; in short: as §1
[4] = Cytotoxicity against african green monkey Vero cells; type: cell-based; settings: chlorocebus sabaeus
In short: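 Vero 76 monolayers exposed to serial compound dilutions, run in parallel on the same 24-well plates as the plaque-reduction assays. CC50 is the concentration reducing viability of mock-infected cells by 50%.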

[5] = system: Human immunodeficiency virus 1; assay: Antiviral activity against HIV1 3B infected in human MT4 cells assessed as protection from virus-induced cytopathogenicity after 4 days by MTT method; type: functional, organism-based
In short: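 MT-4 cells, 1 × 10^4/well in RPMI with or without serial compound dilutions, infected with HIV-1 IIIB, 100 CCID50 (m.o.i. 0.01). Protection from virus-induced cytopathogenicity read by MTT.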

[6] = system: Vesicular stomatitis virus; assay: Antiviral activity against VSV Indiana lab infected in african green monkey Vero cells after 2 days by plaque reduction assay; type: functional, organism-based
[7] = system: Bovine viral diarrhea virus 1; assay: Antiviral activity against Bovine viral diarrhea virus NADL infected in MDBK cells assessed as protection from virus-induced cytopathogenicity after 3 to 4 days by MTT method; type: functional, organism-based, Bovine viral diarrhea virus 1-NADL; settings: Bovine viral diarrhea virus isolates and strains, MDBK
In short: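 Cytopathogenicity protection assay. MDBK cells at 3 × 10^4/well, grown overnight to confluence. Infected with BVDV NADL at m.o.i. 0.01 in MEM-E with 0.5% inactivated FBS, 1 mM Na pyruvate and 1% kanamycin. Serial compound dilutions added after 1 h. After 3–4 days at 37 °C, viability read by MTT; EC50 is the concentration giving 50% protection.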

Yellow fever virus = assay: Antiviral activity against Yellow fever virus 17D infected in BHK cells assessed as protection from virus-induced cytopathogenicity after 3 to 4 days by MTT method; type: functional, organism-based
Coxsackievirus B2 = assay: Antiviral activity against Human coxsackievirus B2 Ohio-1 infected in african green monkey Vero cells after 3 days by plaque reduction assay; type: functional, organism-based, Coxsackievirus B2 (strain Ohio-1); settings: Enterovirus B, Vero, 72 h
In short: (§2)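 Plaque reduction assay. Vero 76 cells at 2 × 10^5/well, grown overnight to confluence in D-MEM with 10% FBS. Infected 2 h with 50–100 PFU/well, unadsorbed virus removed. Overlay of D-MEM with 1% inactivated FBS and 0.75% methylcellulose, with or without serial compound dilutions. Incubated at 37 °C for 3 days (HSV-1 KOS, CVB-2 Ohio-1) or 5 days (RSV A2). Fixed and stained with crystal violet in 50% ethanol; plaques counted; EC50 by linear regression.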

Poliovirus 1 = assay: Antiviral activity against Polio virus type1 Sabin strain Chat infected in african green monkey Vero cells after 2 days by plaque reduction assay; type: functional, organism-based, Human poliovirus 1 strain Sabin; settings: Enterovirus C, 48 h
Human alphaherpesvirus 1 = assay: Antiviral activity against HSV1 KOS infected in african green monkey Vero cells after 3 days by plaque reduction assay; type: functional, organism-based; settings: Human alphaherpesvirus 1, KOS, 72 h; in short: as §2
[8] = system: Respiratory syncytial virus; assay: Antiviral activity against RSV A2 infected in african green monkey Vero cells after 5 days by plaque reduction assay; type: functional, organism-based; settings: human respiratory syncytial virus, A2, Vero, 120 h; in short: as §2
Vaccinia virus = assay: Antiviral activity against Vaccinia virus Elstree-Lister infected in african green monkey Vero cells after 3 days by plaque reduction assay; type: functional, organism-based; settings: Orthopoxvirus vaccinia, 72 h

| Compound | CC50 at 96 h [1] [µM] | CC50 [2] [µM] | CC50 [3] [µM] | CC50 [4] [µM] | Activity [5] | Activity [6] | EC50 [7] [µM] | EC50 (Yellow fever virus) [µM] | EC50 (Coxsackievirus B2) [µM] | EC50 (Poliovirus 1) [µM] | EC50 (Human alphaherpesvirus 1) [µM] | EC50 [8] [µM] | EC50 (Vaccinia virus) [µM] |
| --- | --- | --- | --- | --- | --- | --- | --- | --- | --- | --- | --- | --- | --- |
| COc1ccc(-c2nc3cc(C(F)(F)F)ccc3[nH]2)c(OC)c1 | > 100 | > 100 | > 100 | > 100 | inactive | inactive | > 100 | > 100 | 32 | > 100 | > 100 | > 100 | > 100 |
| COc1ccc(-c2nc3cc(C(C)=O)ccc3[nH]2)c(OC)c1OC | > 100 | > 100 | > 100 | > 100 | inactive | inactive | > 100 | > 100 | > 100 | > 100 | 40 | > 100 | > 100 |
| COc1cc(-c2nc3cc(C(F)(F)F)ccc3[nH]2)cc(OC)c1OC | 4 | 18 | 31 | 29 | inactive | inactive | > 18 | > 31 | 11 | > 29 | > 29 | > 29 | > 29 |
| CN1CCN(CC(=O)Nc2ccc(-c3nc4cc(Cl)c(Cl)cc4[nH]3)cc2)CC1 | 11 | 90 | 41 | > 100 | inactive | inactive | 4 | > 41 | > 100 | 89 | 51 | – | 6 |
| O=[N+]([O-])c1ccccc1-c1nc2ccccc2[nH]1 | 60 | > 100 | > 100 | > 100 | inactive | inactive | > 100 | > 100 | > 100 | > 100 | > 100 | 40 | > 100 |
| C#C[C@@]1(O)[C@H](O)[C@@H](CO)O[C@H]1n1ccc(N)nc1=O [2'-ETHYNYL-D-CYTIDINE] | ≥ 100 | > 100 | > 100 | > 100 | – | – | 38 | > 100 | 27 | 23 | > 100 | > 100 | > 100 |
| Fc1ccc(-c2nc3cc(C(F)(F)F)ccc3[nH]2)cc1 | 22 | 19 | 25 | 60 | inactive | inactive | > 19 | > 25 | 13 | > 60 | > 60 | > 60 | 8 |
| O=[N+]([O-])c1ccc(-c2nc3ccccc3[nH]2)c([N+](=O)[O-])c1 | 7 | 20 | > 100 | > 100 | inactive | inactive | > 20 | > 100 | 40 | > 100 | 25 | > 100 | > 100 |
| O=c1cnn([C@@H]2O[C@H](CO)[C@@H](O)[C@H]2O)c(=O)[nH]1 (stereo in doubt; form 1) [6-AZAURIDINE] | – | – | – | – | – | – | – | – | – | > 20 | – | 1.2 | 11 |
| COc1ccc(-c2nc3cc([N+](=O)[O-])ccc3[nH]2)c(OC)c1 | > 100 | > 100 | > 100 | > 100 | inactive | inactive | 45 | > 100 | > 100 | > 100 | > 100 | > 100 | > 100 |
| COc1ccc(-c2nc3cc(Cl)c(Cl)cc3[nH]2)c([N+](=O)[O-])c1 | 2 | 28 | 80 | 80 | inactive | inactive | > 28 | > 80 | > 80 | > 80 | > 80 | > 80 | > 80 |
| C[C@@]1(O)[C@H](O)[C@@H](CO)O[C@H]1n1cnc2c(=O)[nH]c(N)nc21 [2'-B-METHYL-GUANOSINE] | > 100 | > 100 | 90 | > 100 | – | – | – | 1.8 | 20 | > 100 | > 100 | > 100 | > 100 |
| NC(=O)c1ncn([C@@H]2O[C@H](CO)[C@@H](O)[C@H]2O)n1 [RIBAVIRIN] | – | > 100 | > 100 | > 100 | – | – | – | > 100 | > 100 | > 100 | > 100 | 7 | > 100 |
| Nc1nc2c(ncn2COCCO)c(=O)[nH]1 [ACYCLOVIR] | > 100 | > 100 | > 100 | > 100 | – | – | > 100 | > 100 | > 100 | > 100 | 3 | > 100 | > 100 |
